Experimental data taken from ChEMBL document CHEMBL2010709, “Pinophilins A and B, inhibitors of mammalian A-, B-, and Y-family DNA polymerases and human cancer cell proliferation” (J Nat Prod, 2012).
pIC50: −log10 of the molar value. The source made the active and inactive calls. The rule behind the calls is not given here.

Legend:
[1] = target: T1, DNA polymerase delta catalytic subunit (Homo sapiens, UniProt P28340); assay: Inhibition of human DNA polymerase delta assessed as inhibition of incorporation of dTTP into poly(dA)/oligo(dT)18 after 60 mins
T1 sequence (P28340 whole entry): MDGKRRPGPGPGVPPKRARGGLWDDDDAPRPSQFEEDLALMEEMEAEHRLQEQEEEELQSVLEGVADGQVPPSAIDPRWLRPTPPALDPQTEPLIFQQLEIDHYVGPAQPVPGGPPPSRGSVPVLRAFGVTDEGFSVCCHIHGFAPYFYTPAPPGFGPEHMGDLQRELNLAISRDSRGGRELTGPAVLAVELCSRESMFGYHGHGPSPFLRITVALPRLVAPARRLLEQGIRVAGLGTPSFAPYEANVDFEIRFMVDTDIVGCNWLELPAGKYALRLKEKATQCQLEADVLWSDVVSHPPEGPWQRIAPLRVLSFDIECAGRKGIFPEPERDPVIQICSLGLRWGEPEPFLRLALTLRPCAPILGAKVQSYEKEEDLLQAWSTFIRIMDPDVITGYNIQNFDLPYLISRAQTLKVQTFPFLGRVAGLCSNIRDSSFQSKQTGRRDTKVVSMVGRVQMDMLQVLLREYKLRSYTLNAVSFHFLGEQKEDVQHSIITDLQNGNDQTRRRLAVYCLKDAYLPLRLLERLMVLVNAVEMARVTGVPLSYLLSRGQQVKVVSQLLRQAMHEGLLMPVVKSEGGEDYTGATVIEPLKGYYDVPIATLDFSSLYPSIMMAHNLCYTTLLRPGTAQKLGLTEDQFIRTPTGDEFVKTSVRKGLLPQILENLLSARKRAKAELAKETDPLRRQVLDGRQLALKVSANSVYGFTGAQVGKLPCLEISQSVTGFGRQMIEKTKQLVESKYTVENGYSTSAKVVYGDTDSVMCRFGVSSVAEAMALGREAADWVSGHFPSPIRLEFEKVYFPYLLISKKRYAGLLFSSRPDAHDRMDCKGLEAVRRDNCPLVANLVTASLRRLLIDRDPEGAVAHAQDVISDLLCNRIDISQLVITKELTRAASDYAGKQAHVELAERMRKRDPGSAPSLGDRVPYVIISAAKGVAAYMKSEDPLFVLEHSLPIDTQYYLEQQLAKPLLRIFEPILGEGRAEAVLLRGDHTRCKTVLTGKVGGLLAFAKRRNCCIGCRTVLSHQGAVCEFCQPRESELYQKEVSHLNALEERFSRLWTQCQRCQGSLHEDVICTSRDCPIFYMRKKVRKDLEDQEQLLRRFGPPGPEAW
Summary of the method: (§1)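 Compound in DMSO was sonicated for 30 s, then held with enzyme (0.05 units final) at 0 °C for 10 min in 50 mM Tris-HCl pH 7.5, 1 mM DTT, 50% glycerol, 0.1 mM EDTA. The mixture was added to the standard reaction mix with poly(dA)/oligo(dT)18 (A/T = 2/1) and dTTP, 37 °C, 60 min. Activity was relative to no-inhibitor control; mean ± SE, three independent experiments.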

[2] = Inhibition of calf DNA primase of polymerase alpha; parameters: species or system Bos taurus
BALL-1 = assay: Cell cycle arrest in human BALL-1 cells assessed as accumulation at S-phase at GI50 by tritiated thymidine incorporation assay; format: functional, cell-based
Polynucleotide kinase = Polynucleotide kinase (Enterobacteria phage T4, UniProt P06855); assay: Inhibition of T4 arnN8l pseT 1 polynucleotide kinase assessed as inhibition of Salmon sperm DNA phosphorylation using [gamma32P]ATP by liquid scintillation counting; parameters: species or system Tequatrovirus T4
DNA polymerase lambda = target: T2, DNA polymerase lambda (Homo sapiens, UniProt Q9UGP5); assay: Inhibition of human recombinant His-tagged DNA polymerase lambda expressed in Escherichia coli assessed as inhibition of incorporation of dTTP into poly(dA)/oligo(dT)18 after 60 mins; summary of the method: as §1
T2 sequence (Q9UGP5 whole entry): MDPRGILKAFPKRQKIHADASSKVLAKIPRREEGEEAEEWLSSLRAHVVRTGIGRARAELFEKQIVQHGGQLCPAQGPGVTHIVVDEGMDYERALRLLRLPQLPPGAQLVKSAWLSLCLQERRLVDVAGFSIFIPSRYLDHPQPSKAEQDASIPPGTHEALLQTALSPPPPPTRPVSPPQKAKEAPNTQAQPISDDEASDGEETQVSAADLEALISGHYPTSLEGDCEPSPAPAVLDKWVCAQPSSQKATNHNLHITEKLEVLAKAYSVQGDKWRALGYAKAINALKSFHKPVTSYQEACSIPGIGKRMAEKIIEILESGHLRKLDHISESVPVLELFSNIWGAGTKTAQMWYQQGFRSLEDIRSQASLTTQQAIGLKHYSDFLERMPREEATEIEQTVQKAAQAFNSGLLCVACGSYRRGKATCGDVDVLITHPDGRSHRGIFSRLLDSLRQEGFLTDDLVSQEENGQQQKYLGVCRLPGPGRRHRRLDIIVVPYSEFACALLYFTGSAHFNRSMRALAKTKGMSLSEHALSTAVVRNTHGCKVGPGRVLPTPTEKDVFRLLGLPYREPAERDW

DNA polymerase iota = target: T3, DNA polymerase iota (Mus musculus, UniProt Q6R3M4); assay: Inhibition of mouse recombinant C-terminal-His6-tagged DNA polymerase iota assessed as inhibition of incorporation of dTTP into poly(dA)/oligo(dT)18 after 60 mins; summary of the method: as §1
T3 sequence (Q6R3M4 whole entry): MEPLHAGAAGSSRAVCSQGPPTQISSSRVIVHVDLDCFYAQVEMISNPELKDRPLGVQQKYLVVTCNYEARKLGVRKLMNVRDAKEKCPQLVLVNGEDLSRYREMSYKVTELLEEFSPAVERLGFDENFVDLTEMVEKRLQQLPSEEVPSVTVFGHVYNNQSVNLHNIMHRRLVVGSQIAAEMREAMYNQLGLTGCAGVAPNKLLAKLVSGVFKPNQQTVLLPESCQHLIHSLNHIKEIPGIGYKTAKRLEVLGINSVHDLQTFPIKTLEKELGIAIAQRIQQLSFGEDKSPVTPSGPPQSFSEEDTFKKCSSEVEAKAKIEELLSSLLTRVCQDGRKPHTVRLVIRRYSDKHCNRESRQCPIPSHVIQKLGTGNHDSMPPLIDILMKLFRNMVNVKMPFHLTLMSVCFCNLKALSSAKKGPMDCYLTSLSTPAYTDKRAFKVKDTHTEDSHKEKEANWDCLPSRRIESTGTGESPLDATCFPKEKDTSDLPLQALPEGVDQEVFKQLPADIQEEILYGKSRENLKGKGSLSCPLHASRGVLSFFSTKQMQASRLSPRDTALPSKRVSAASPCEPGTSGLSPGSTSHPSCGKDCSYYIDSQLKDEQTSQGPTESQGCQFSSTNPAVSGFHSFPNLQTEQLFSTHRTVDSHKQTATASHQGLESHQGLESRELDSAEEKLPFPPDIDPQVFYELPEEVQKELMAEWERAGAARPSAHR

[3] = tested on: Brassica oleracea var. botrytis; assay: Inhibition of cauliflower DNA polymerase alpha assessed as inhibition of incorporation of dTTP into activated DNA primer after 60 mins

Chain of Polynucleotide kinase (P06855 whole entry, looked up): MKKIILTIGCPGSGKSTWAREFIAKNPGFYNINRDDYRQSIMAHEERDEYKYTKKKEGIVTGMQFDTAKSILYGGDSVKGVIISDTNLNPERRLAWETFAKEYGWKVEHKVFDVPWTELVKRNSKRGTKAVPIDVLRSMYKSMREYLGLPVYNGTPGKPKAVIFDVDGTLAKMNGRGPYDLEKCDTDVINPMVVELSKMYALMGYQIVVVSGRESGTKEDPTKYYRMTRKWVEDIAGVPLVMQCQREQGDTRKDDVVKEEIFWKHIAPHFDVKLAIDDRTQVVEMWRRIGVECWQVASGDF

| SMILES | pIC50 [1] | pIC50 [2] | Activity (BALL-1) | pIC50 (Polynucleotide kinase) | pIC50 (DNA polymerase lambda) | pIC50 (DNA polymerase iota) | inhibition [3] |
| --- | --- | --- | --- | --- | --- | --- | --- |
| C/C=C/C1=CC2=CC(=O)[C@@](C)(O)[C@@H](OC(=O)c3c(C)cc(O)cc3O)[C@@H]2CO1 | 4.17 | < 3.70 | Active | < 3.70 | < 3.70 | 4.20 | inactive |
| C/C=C/C1=CC2=CC(=O)[C@@](C)(OC(=O)c3c(C)cc(O)cc3O)[C@@H](O)[C@@H]2CO1 [PINOPHILIN A] | 4.26 | < 3.70 | Active | < 3.70 | < 3.70 | 4.30 | inactive |
| Cc1cc(O)cc(O)c1C(=O)O[C@H]1[C@@H]2COC(/C=C/CO)=CC2=CC(=O)[C@@]1(C)O [PINOPHILIN B] | 4.02 | < 3.70 | Active | < 3.70 | < 3.70 | 4.04 | inactive |
